Measured values as given in article PMC6978834 (ACS Central Science, 2019).

Assays:
[1] = tested on: P. falciparum NF54; format: cell-based; settings: Plasmodium falciparum, NF54, read-out: IC50 P. falciparum proliferation
Procedure, shortened: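 Asynchronous asexual P. falciparum NF54 cultures grown by a standard protocol. Proliferation IC50 determined with DHA as positive and DMSO as negative control. Values are mean IC50 ± SD of at least two independent experiments run in triplicate.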

[2] = tested on: P. falciparum NF54 synchronized asexual parasites; assay: Stage-specificity during the asexual cell cycle; format: cell-based, Plasmodium falciparum; settings: 6 h; data not shown
Procedure, shortened: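 NF54 synchronized to 0–3 hpi by gelatin flotation, then 5% D-sorbitol 3 h later. Plated at 2% hematocrit, 0.5% starting parasitemia. 6 h exposure at 1×, 3× or 10× IC50 starting at 0, 6, 12, 18, 24, 30, 36 or 42 hpi, then cells washed in RPMI and recultured. Giemsa-smear parasitemia at 72 h post-synchronization; survival relative to DMSO. Three independent experiments, one well each; unpaired t test versus DMSO.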

Structure (SMILES) | IC50 [1] [nM] | activity on the ring stages [2]
C[C@H]1[C@@H](O)O[C@@H]2O[C@@]3(C)CC[C@H]4[C@H](C)CC[C@@H]1[C@@]24OO3 [dihydroartemisinin (DHA), dihydroartemisinin] | 5 ± 1 | –
Clc1ccc2c(N3CCN(CCCN4CCN(c5ccnc6cc(Cl)ccc56)CC4)CC3)ccnc2c1 [piperaquine] | – | not active
